The record followed here is ChEMBL document CHEMBL5150021, “Identification of 5-(Aryl/Heteroaryl)amino-4-quinolones as Potent Membrane-Disrupting Agents to Combat Antibiotic-Resistant Gram-Positive Bacteria” (J Med Chem, 2022).

In brackets after ≈: the same amount, converted by molar mass.

Series [1] has as its system Staphylococcus aureus. The experiment in a line: Antibacterial activity against methicillin resistant Staphylococcus aureus FPR3757 assessed as inhibition of bacterial growth incubated for 24 hrs by CLSI based method. Type of series: functional. The note with it: read-out: MIC100. Summed up:
(§1)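 It was mixed 1:1 with twofold serial compound dilutions and incubated stationary at 37 °C for 24 h. MIC was the lowest concentration giving complete inhibition of observable growth, with an oxacillin control.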

The next series has as its system Erythrocyte. The experiment in a line: Hemolytic activity in sheep erythrocytes at 32 ug/ml incubated for 1 hr. In kind it is toxicity, cell-based, Ovis aries. The note with it: dose 32 µg/ml. Summed up: (§2)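 4% sheep erythrocytes mixed 1:1 with twofold serial compound dilutions in PBS, incubated stationary 1 h at 37 °C, then centrifuged at 500g for 5 min. Supernatant A540 is measured and percent hemolysis is calculated relative to DMSO vehicle (0%) and Triton X-100 (100%). Triplicate, mean ± SD.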

A short description of series [2]: Cytotoxicity against sheep erythrocytes assessed as reduction in cell viability. Type of series: toxicity, cell-based, Ovis aries, Erythrocyte. A digest of the protocol: as §2
A short description of series [3]: Therapeutic index, ratio of CC50 for Cytotoxicity against sheep erythrocytes to MIC for antibacterial activity against methicillin resistant Staphylococcus aureus FPR3757. Type of series: toxicity. Summed up: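 Ratio of erythrocyte CC50 to MRSA FPR3757 MIC. For hemolysis, 4% washed sheep erythrocytes were mixed 1:1 with twofold compound dilutions in PBS and incubated 1 h at 37 °C. Supernatant A540 was read after centrifugation and normalized between DMSO and Triton X-100 (100% lysis). Triplicates. Highest concentration tested: 32 μg/mL.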

In series [4] the test system is Staphylococcus aureus. The experiment in a line: Antibacterial activity against methicillin-resistant Staphylococcus aureus MW2 assessed as inhibition of bacterial growth incubated for 24 hrs by CLSI based method. Type of series: functional. Summed up: (§3)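 Broth microdilution per CLSI. Equal volume of twofold serial compound dilutions added. Incubated stationary at 37 °C for 24 h. MIC taken as lowest concentration giving complete inhibition of visible growth. Oxacillin control for Gram-positives, ceftriaxone for Gram-negatives.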

For series [5], the system named is Staphylococcus aureus. The experiment in a line: Antibacterial activity against methicillin-resistant Staphylococcus aureus COL assessed as inhibition of bacterial growth incubated for 24 hrs by CLSI based method. Type of series: functional. Summed up: as §3
Series [6] deals with Staphylococcus aureus. The experiment in a line: Antibacterial activity against methicillin-resistant Staphylococcus aureus N315 assessed as inhibition of bacterial growth incubated for 24 hrs by CLSI based method. Type of series: functional. A digest of the protocol:
as §3

The subject of series [7] is Staphylococcus aureus. The experiment in a line: Antibacterial activity against methicillin-resistant Staphylococcus aureus NRS71 assessed as inhibition of bacterial growth incubated for 24 hrs by CLSI based method. In kind it is functional. Summed up:
as §3

For series [8], the system named is Staphylococcus epidermidis. The experiment in a line: Antibacterial activity against Staphylococcus epidermidis NIF104008 assessed as inhibition of bacterial growth incubated for 24 hrs by CLSI based method. Type of series: functional. Summed up: as §3
Series [9] relates to Staphylococcus epidermidis. The experiment in a line: Antibacterial activity against Staphylococcus epidermidis NIF104003 assessed as inhibition of bacterial growth incubated for 24 hrs by CLSI based method. Type of series: functional. A digest of the protocol:
as §3

Series [10] relates to Enterococcus faecalis. The experiment in a line: Antibacterial activity against Enterococcus faecalis ATCC700802 assessed as inhibition of bacterial growth incubated for 24 hrs by CLSI based method. In kind it is functional. A digest of the protocol: as §3
The subject of series [11] is Enterococcus faecalis. The experiment in a line: Antibacterial activity against Enterococcus faecalis DHMC #1 assessed as inhibition of bacterial growth incubated for 24 hrs by CLSI based method. Type of series: functional. A digest of the protocol: as §3
Series [12] relates to Enterococcus faecium. The experiment in a line: Antibacterial activity against Enterococcus faecium ATCC19579 assessed as inhibition of bacterial growth incubated for 24 hrs by CLSI based method. In kind it is functional. Summed up:
as §3

Series [13] concerns Enterococcus faecium. The experiment in a line: Antibacterial activity against Enterococcus faecium DHMC #1 assessed as inhibition of bacterial growth incubated for 24 hrs by CLSI based method. In kind it is functional. Summed up: as §3
A further series deals with Escherichia coli. The experiment in a line: Antibacterial activity against Escherichia coli DHMC-1 assessed as inhibition of bacterial growth incubated for 24 hrs by CLSI based method. In kind it is functional. A digest of the protocol: as §3
A further series concerns Klebsiella pneumoniae. The experiment in a line: Antibacterial activity against Klebsiella pneumoniae 7117 assessed as inhibition of bacterial growth incubated for 24 hrs by CLSI based method. Type of series: functional. A digest of the protocol: as §3
The test system of another series is Enterobacter cloacae. The experiment in a line: Antibacterial activity against Enterobacter cloacae ND-21 assessed as inhibition of bacterial growth incubated for 24 hrs by CLSI based method. In kind it is functional. Summed up:
as §3

The subject of the next series is Candida albicans. The experiment in a line: Antifungal activity against Candida albicans SC5314 assessed as inhibition of bacterial growth incubated for 24 hrs by CLSI based method. In kind it is functional. Summed up: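 Broth microdilution per CLSI. It is mixed 1:1 with twofold serial compound dilutions and incubated stationary at 35 °C for 24 h. MIC is read as the lowest concentration with no observable growth.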

In series [14] the test system is Staphylococcus aureus. The experiment in a line: Antibacterial activity against community-associated methicillin-resistant Staphylococcus aureus USA300 FPR3757 assessed as inhibition of bacterial growth incubated for 24 hrs by CLSI based method. In kind it is functional. Summed up: as §1
Series [15] relates to Staphylococcus simulans. The experiment in a line: Antibacterial activity against Staphylococcus simulans assessed as inhibition of DNA synthesis at 0.5 to 5 times MIC measured upto 60 mins by [3H]-thymidine incorporation based scintillation counter analysis. In kind it is functional, organism-based. Particulars: DDE = dose-dependent effect. Summed up:
(§4)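 S. simulans was grown in cation-adjusted Mueller–Hinton medium at 37 °C. […] Samples were taken at 0–60 min, precipitated with ice-cold 10% TCA, filtered and counted. Inhibition at 60 min is relative to DMSO control; triplicate.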

The subject of series [16] is Staphylococcus simulans. The experiment in a line: Antibacterial activity against Staphylococcus simulans assessed as inhibition of RNA synthesis at 0.5 to 5 times MIC measured upto 60 mins by [3H]-uridine incorporation based scintillation counter analysis. The note with it: DDE = dose-dependent effect. In kind it is functional, organism-based. A digest of the protocol: as §4

For series [17], the system named is Staphylococcus simulans. The experiment in a line: Antibacterial activity against Staphylococcus simulans assessed as inhibition of protein synthesis at 0.5 to 5 times MIC measured upto 60 mins by [3H]-L-isoleucine incorporation based scintillation counter analysis. The note with it: DDE = dose-dependent effect. Type of series: functional, organism-based. A digest of the protocol: as §4

The subject of series [18] is Staphylococcus simulans. The experiment in a line: Antibacterial activity against Staphylococcus simulans assessed as inhibition of DNA synthesis at 5 times MIC measured upto 60 mins by [3H]-thymidine incorporation based scintillation counter analysis. The note with it: 1 h. Type of series: functional. Summed up: (§5)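 Aliquots taken 0–60 min, precipitated with ice-cold 10% TCA, filtered, washed, scintillation counted. Percent inhibition is relative to DMSO control at 60 min; triplicate.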
For orientation: Incorporation of labelled thymidine or its analogues reports DNA synthesis.

Series [19] deals with Staphylococcus simulans. The experiment in a line: Antibacterial activity against Staphylococcus simulans assessed as inhibition of RNA synthesis at 5 times MIC measured upto 60 mins by [3H]-uridine incorporation based scintillation counter analysis. In kind it is functional. Particulars: 1 h. Summed up: as §5
Series [20] relates to Staphylococcus simulans. The experiment in a line: Antibacterial activity against Staphylococcus simulans assessed as inhibition of protein synthesis at 5 times MIC measured upto 60 mins by [3H]-L-isoleucine incorporation based scintillation counter analysis. Type of series: functional. The note with it: 1 h. A digest of the protocol:
as §5

Series [21] has as its system Staphylococcus simulans. The experiment in a line: Antibacterial activity against Staphylococcus simulans assessed as inhibition of cell wall synthesis at 5 times MIC measured upto 60 mins by [3H]-glucosamine incorporation based scintillation counter analysis. Type of series: functional. Particulars: 1 h. Summed up: as §5
In series [22] the test system is Staphylococcus aureus. The experiment in a line: Antibacterial activity against methicillin resistant Staphylococcus aureus FPR3757 assessed as inhibition of bacterial growth incubated for 24 hrs in presence of 10% FBS by CLSI based method. Type of series: functional. A digest of the protocol:
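CLSI broth microdilution against MRSA FPR3757 (USA300) in Mueller–Hinton broth supplemented with 10% serum (fetal bovine or mouse). Inoculum 10⁶ CFU/mL with twofold serial compound dilutions, stationary incubation at 37 °C for 24 h. MIC read as lowest concentration with complete inhibition of visible growth.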

The subject of series [23] is Staphylococcus aureus. The experiment in a line: microbe, parasite or virus in culture. Particulars: USA300 FPR3757, 24 h.

`Fc1ccc2c(Nc3ccc(C(F)(F)F)cn3)cc(C(F)(F)F)nc2c1`: the MIC with Staphylococcus aureus [1] is 1 µg/mL (≈ 2.66 µM). Further, the Activity entry in the series on Erythrocyte is on record as “Non-Toxic”.

Turning to `O=c1cc(C(F)(F)F)[nH]c2cc(C(F)(F)F)cc(Nc3ccc(F)c(F)c3)c12`, the MIC in the series with Staphylococcus aureus [1] was less than 0.0625 µg/mL. The Activity entry in the series with Erythrocyte is given as “Non-Toxic”. Moreover, in [2], the cytotoxic concentration (CC50) (usually the concentration that lowers cell viability or growth by half) is greater than 32 µg/mL. Further, the selectivity ratio in series [3] is greater than 500.

Turning to `FC(F)(F)c1ccc2c(Nc3ccc(Cl)c(Cl)c3)cc(C(F)(F)F)nc2c1`, the MIC amounted to 0.0625 µg/mL (≈ 0.147 µM) in the series on Staphylococcus aureus [1]; 0.125 µg/mL (≈ 0.294 µM) with Staphylococcus aureus [4]; 0.25 µg/mL (≈ 0.588 µM) with Staphylococcus aureus [5]; 0.25 µg/mL (≈ 0.588 µM) with Staphylococcus aureus [6]; 0.25 µg/mL (≈ 0.588 µM) in the series with Staphylococcus aureus [7]; 0.125 µg/mL (≈ 0.294 µM) in series [8]. Besides, the MIC in series [9] is 0.25 µg/mL (≈ 0.588 µM); in the series with Enterococcus faecalis [10] it was 0.5 µg/mL (≈ 1.18 µM); in the series with Enterococcus faecalis [11] it was 0.25 µg/mL (≈ 0.588 µM); in the series with Enterococcus faecium [12] it was 0.125 µg/mL (≈ 0.294 µM); in the series with Enterococcus faecium [13], 0.25 µg/mL (≈ 0.588 µM); in the series on Escherichia coli, greater than 128 µg/mL. Moreover, the MIC in the series with Klebsiella pneumoniae is greater than 128 µg/mL; with Enterobacter cloacae, greater than 128 µg/mL; with Candida albicans it was greater than 256 µg/mL; with Staphylococcus aureus [14], 0.0625 µg/mL (≈ 0.147 µM); in the series with Staphylococcus aureus [22], 8 µg/mL. Besides, the inhibition entry with Staphylococcus simulans [15], in the series with Staphylococcus simulans [16] and in the series on Staphylococcus simulans [17] was “Dde” each time. For the same molecule, the “inhibition (INH)” value in the series on Staphylococcus simulans [18], in the series with Staphylococcus simulans [19], in the series with Staphylococcus simulans [20] and in the series on Staphylococcus simulans [21] was 100% throughout. This molecule also registered an MBC against Staphylococcus aureus [23] of 2 µg/mL (≈ 4.7 µM).

For the molecule `O=c1cc(C(F)(F)F)[nH]c2cc(F)cc(Nc3ccc(C(F)(F)F)cn3)c12`, the MIC with Staphylococcus aureus [1] worked out at 1 µg/mL (≈ 2.56 µM). Also, the Activity result with Erythrocyte is recorded as “Non-Toxic”.

For `Fc1cc2nc(C(F)(F)F)cc(Nc3ccc(C(F)(F)F)cn3)c2cc1F`, the MIC in the series on Staphylococcus aureus [1] worked out at 0.25 µg/mL (≈ 0.636 µM). Further, the Activity entry in the series on Erythrocyte is “Toxic”.
